According to the RNAGym collection of RNA variant scans (doi:10.1126/science.aae0568):
Fewer inactive variants are shown than the library holds.

B1: tRNA (parent)
chain: GUUCCGUUGGCGUAAUGGUAACGCGUCUCCCUCCUAAGGAGAAGACUGCGGGUUCGAGUCCCGUACGGAACG

Variants of: B1
Assay: yeast fitness relative to wild type (ratio to wild type); higher = fitter; tRNA-Arg(CCU), competitive growth, 37 C, YPD
In short: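 The tRNA-Arg(CCU) gene variants were made by chemical synthesis with a 3% per-site mutation rate at 69 sites and inserted at the native genomic locus of Saccharomyces cerevisiae. After pooling, the strains were competed in YPD at 37°C for 24 hours in six parallel replicates. Gene amplicons from the start population and each end population were read by 100-nucleotide paired-end sequencing, and Darwinian fitness relative to wild type was taken from genotype frequency changes. Genotypes needed ≥ 100 starting reads, and estimates < 0.5 were set to 0.5.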

| Variant | yeast fitness |
| --- | --- |
| GUUCCGUUGGCGUAAAGGUAAGGCGUCUCCCUCCUAAGGAGAAGACUACGGGUUCGAGUCCCGUACGGAACG [U16A C22G G48A] | 0.994 |
| GUUCCGUUGGCGUAAAGGUAACGCGUCUCCCUCUUAAGGAGAAGACUGCGGGUUCGAGUCCCGUACGGAUCG [U16A C34U A70U] | ≤ 0.5 |
| GUUCCGUUGGCGUAAAGGUAACGCGUCUCCCUCCUAAGGAGAAGACUGCGGGUUAGAGUCCCGUACGGCACG [U16A C55A A69C] | ≤ 0.5 |
| GUUCCGUUGGCGUAAAGGUAACGCGUCUCCCUCCUAAGGAGCAGACUGCGGGUUCGAGUCCCGUACGGUACG [U16A A42C A69U] | 0.505 |
| GUUCCGUUGGCGUAAAGGUAACGCGUCUCCCUCCUAAGGAGAGGCCUGCGGGUUCGAGUCCCGUACGGAACG [U16A A43G A45C] | ≤ 0.5 |
| GUUCCGUUGGCGUAAAGGUAACGCGUCUCCCUCCUAAGGAGAAGACUGCGGGUUCGAGUCCCAUACGGAACG [U16A G63A] | 0.798 |
| GUUCCGUUGGCGUAAAAGUAAGGCGUCUCCCUCCUAAGGAGAAGACUGCGGGUUCGAGUCUCGUACGCAACG [U16A G17A C22G C61U G68C] | 0.659 |
| GUUCCGUUGGCGUAAAGGUAACGCGACUCGCUCCUAAGGAGAAGACUGCGGGUUCGAGCCCCGUACGGAACG [U16A U26A C30G U59C] | ≤ 0.5 |
| GUUCCGUUGGCGUAAAGCUAACGCGUCUCCUUCCUAAGGAGAAGACUGCGCGUUCGAGUCCCGUACGGAACG [U16A G18C C31U G51C] | ≤ 0.5 |
| GUUCCGUUGGCGUAAAGGUAACGCGUCUCCCUCCUACGGAGAAGACUCCGGGUUCGAGUCCCGUACGGAACG [U16A A37C G48C] | 0.546 |
| GUUCCGUUGGCGUAAAGGUGACGCGUUUACCUCCUAAGGACAAGACUGCGGGUUCGAGUCCCAUACGGAACG [U16A A20G C27U C29A G41C G63A] | ≤ 0.5 |
| GUUCCGUUGGCGUAAAGGUAACGCGUCUCCCUCCUAAGGACAAGCCUGCGGGUUCGAGUCCCGUACGGAACG [U16A G41C A45C] | ≤ 0.5 |
| GUUCCGUUGGCGUAAAGGUAACGCGUCUCCCUCCUAAGGAGAAGACUGCGGAUUCGCGUCCCGUACGGAACG [U16A G52A A57C] | 0.571 |
| GUUCCGUUGGCGUAAAGGUACCGCGUCUCGCUCCUGAGGAGAAGACUGCGCAUUCGAGUCCCGUACGGAACG [U16A A21C C30G A36G G51C G52A] | ≤ 0.5 |
| GUUCCGUUGGCGUAAAGGUAACGCGUCUCCCUCCUAAGGAGUAGACUGCGGGAUCGAGUCCCGUACGGAACG [U16A A42U U53A] | ≤ 0.5 |
| GUUCCGUUGGCGUAAAGGUAACGCGUCUCCGUCCUAAGGAGAAGACUGCGGGUUCGAGUCCCGUCCGGAACG [U16A C31G A65C] | 0.619 |
| GUUCCGUUGGCGUAAAGGUAAUGCGCCUCCCUCCUAAGGAGAAGACUGCGGGUGCGAGUCCCGUAAGGAACG [U16A C22U U26C U54G C66A] | 0.58 |
| GUUCCGUUGGCGUAAAGCUAACGCGACUCCCUCCUAAGGAGAAGACCGCGGGUUCGAGUCCCGUCCGGAACG [U16A G18C U26A U47C A65C] | ≤ 0.5 |
| GUUCCGUUGGCGUAAAGGUAACGCGUCUCCCUCCUAAGGAGAAGAGUGCGGGUUCGGGUCACGUACGGAACG [U16A C46G A57G C61A] | ≤ 0.5 |

| Variant | yeast fitness |
| --- | --- |
| GUUCCGUUGGCGUAAAGGUAACGCGUCUCCCUCCUGAGGAGAAGACUGCGGGUUCGUGUCCCGUACGGAGCG [U16A A36G A57U A70G] | ≤ 0.5 |
| GUUCCGUUGGCGUAAACGUAACGCGUCUCCCUCCUAAGGAGAUGCAUGCGGGUUCGAGUCUCGUACGGAACG [U16A G17C A43U A45C C46A C61U] | ≤ 0.5 |
| GUUCCGUUGGCGUAAAGGUAACGGGUCUCCCUCCUAAGGAGAAGACUGCGGGUUCAAGUCCCGUACGGAACG [U16A C24G G56A] | ≤ 0.5 |
| GUUCCGUUGGCGUAAAGGUAACGCGUCUCCCUCCUAAGGAGAAGCCUGCGGGUUCGAGUCCCGUACGGAACG [U16A A45C] | 0.994 |
| GUUCCGUUGGCGUAAAGGUCACGCGUCUCCCUCCUAAGGAGAAGACUGCGGGCUCGAGUCCCGUACGGAACG [U16A A20C U53C] | 0.599 |
| GUUCCGUUGGCGUAAAGGUAACCCGUGUCCCUCAUAAGGAGAAAACUGCGGGUUCGAGUCCCGUACGGAACG [U16A G23C C27G C34A G44A] | ≤ 0.5 |
| GUUCCGUUGGCGUAAAGGUAACGAGUCUCCCUCCUAAGGAGAGGACUGCGGGUUCGAGUCCCGUACGGAACG [U16A C24A A43G] | ≤ 0.5 |
| GUUCCGUUGGCGUAAAGGUAACGCGUCUCCCUCCUAAGGAGAAGACUUCGGGUUCGAGUCCCGUACGGAACG [U16A G48U] | 0.754 |
| GUUCCGUUGGCGUAAAGGUAACGCGUCUGCCACCUGAGGAGAAGACUGUGAGUUCGAGUCCCGUACGGAACG [U16A C29G U32A A36G C49U G51A] | ≤ 0.5 |
| GUUCCGUUGGCGUAAAGGUAACGCGUCUCCCUCCUAUGGAGAAGACUGCGGGUUGCAGUCCCGUACGGAACG [U16A A37U C55G G56C] | ≤ 0.5 |
| GUUCCGUUGGCGUAAAGGUAACGCGUCCCCCUCCUAAGGAGAAGACUGCGGGUUCGAGUCCCGUACGGACCG [U16A U28C A70C] | 0.569 |
| GUUCCGUUGGCGUAAAGGUAACGAGUCUCGCUCUUAAGGAGAAGACUGCGGGUUCCAGUCCCGUACGGAACG [U16A C24A C30G C34U G56C] | 0.634 |
| GUUCCGUUGGCGUAAAGGUAACGCGUCUCCCUCCUAAGGAGAAGACUGCGGGUUCGAGUCCCGUAUGGAACG [U16A C66U] | 0.897 |
| GUUCCGUUGGCGUAAAGGUAAUGCGUCUCCCUCCUAAGGAGAAGACUGCGGGUUAGAGUCCCGUACGGAACG [U16A C22U C55A] | 0.808 |
| GUUCCGUUGGCGUAAAGGUAACGGGUCUCCCUCCUAAGGAGAAGACUGCGGGUUCGAGUCCCGUACGGAACG [U16A C24G] | 0.528 |
| GUUCCGUUGGCGUAAAGGUAACGCGUCUCCCUCCUAAGGAGAAGAGUGCGGGUUCGAGUCCCGUACGGAGCG [U16A C46G A70G] | 0.604 |
| GUUCCGUUGGCGUAAAGGUAACGCGUCUCCCUCCUAAGGAAAAGACUGCGGGUUCGAGUCCCGUACGGAACG [U16A G41A] | 1.1 |
| GUUCCGUUGGCGUAAAGGUAACGCGUCUCCCUCCUAAGGAAAAGACUGCGGGUUCGAGUCCCGUACGGAUCG [U16A G41A A70U] | 0.666 |
| GUUCCGUUGGCGUAAAGGUAUCGCGUCUCACUCCUAAAGAGAAGACUGCGGGUUAGAGUCCCGUCCGGAACG [U16A A21U C30A G38A C55A A65C] | ≤ 0.5 |
